# The source made the active and inactive calls. No cut-off for these calls is given here.
# Assays:
# [1] = biological target: Histone deacetylase 1 (Homo sapiens) (UniProt Q13547); conditions: NCI-H460, 0.1 uM
# [2] = biological target: Transcription factor E2F1 (Homo sapiens) (UniProt Q01094); test: Inhibition of E2F1 in human A549 cells assessed as downregulation of PCNA gene expression at 0.1 uM after 6 to 36 hrs by RT-PCR analysis; format: cell-based
# Outline: (§1)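 A549 cells given 0.1 μM over a time course. RNA extracted and RT-PCR run with gene-specific primers. Bands quantified by densitometry and normalized to GAPDH.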
# A549 [3] = test: Upregulation of p21 protein expression in human A549 cells at 0.1 uM after 6 hrs by Western blotting analysis in presence of Hsp90 inhibitor 17-AAG; format: functional, cell-based
# Outline: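 A549 cells treated 6 h with 0.1 μM, with or without 1 μM 17-AAG, then lysed and Western blotted. p21 quantified by densitometry and normalized to β-actin.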
# A549 [4] = test: Downregulation of E2F1 in human A549 cell cytoplasm at 0.1 uM after 6 to 24 hrs by Western blotting analysis; format: functional, cell-based
# Outline: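 A549 cells exposed to 0.1 μM largazole for indicated times. Cytoplasmic and nuclear fractions separated, then Western blotted for E2F1.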
# NCI-H460 [5] = test: Cell cycle arrest in human NCI-H460 cells assessed as accumulation at G2 phase at 0.1 uM after 24 hrs by propidium iodide staining-based flow cytometric analysis (reference value: 9.5%); format: functional
# [6] = biological target: Transcription factor E2F1 (Homo sapiens) (UniProt Q01094); test: Induction of E2F1 degradation in human 16HBE cells at 0.1 uM after 12 to 24 hrs by Western blotting analysis; format: cell-based
# Outline: (§2)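 Each cell line (16-HBE, 95D, L78, H1975, H460) treated with 0.1 μM largazole for indicated times. Lysates Western blotted for E2F1.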
# [7] = biological target: Transcription factor E2F1 (Homo sapiens) (UniProt Q01094); test: Inhibition of E2F1 in human A549 cells assessed as downregulation of DHFR gene expression at 0.1 uM after 6 to 36 hrs by RT-PCR analysis; format: cell-based
# Outline: as §1
# [8] = biological target: T1, Retinoblastoma-associated protein (Homo sapiens) (UniProt P06400); test: Dephosphorylation of Rb in human A549 cells at 0.1 uM after 6 to 12 hrs by Western blotting analysis; format: cell-based
# T1 sequence (whole entry): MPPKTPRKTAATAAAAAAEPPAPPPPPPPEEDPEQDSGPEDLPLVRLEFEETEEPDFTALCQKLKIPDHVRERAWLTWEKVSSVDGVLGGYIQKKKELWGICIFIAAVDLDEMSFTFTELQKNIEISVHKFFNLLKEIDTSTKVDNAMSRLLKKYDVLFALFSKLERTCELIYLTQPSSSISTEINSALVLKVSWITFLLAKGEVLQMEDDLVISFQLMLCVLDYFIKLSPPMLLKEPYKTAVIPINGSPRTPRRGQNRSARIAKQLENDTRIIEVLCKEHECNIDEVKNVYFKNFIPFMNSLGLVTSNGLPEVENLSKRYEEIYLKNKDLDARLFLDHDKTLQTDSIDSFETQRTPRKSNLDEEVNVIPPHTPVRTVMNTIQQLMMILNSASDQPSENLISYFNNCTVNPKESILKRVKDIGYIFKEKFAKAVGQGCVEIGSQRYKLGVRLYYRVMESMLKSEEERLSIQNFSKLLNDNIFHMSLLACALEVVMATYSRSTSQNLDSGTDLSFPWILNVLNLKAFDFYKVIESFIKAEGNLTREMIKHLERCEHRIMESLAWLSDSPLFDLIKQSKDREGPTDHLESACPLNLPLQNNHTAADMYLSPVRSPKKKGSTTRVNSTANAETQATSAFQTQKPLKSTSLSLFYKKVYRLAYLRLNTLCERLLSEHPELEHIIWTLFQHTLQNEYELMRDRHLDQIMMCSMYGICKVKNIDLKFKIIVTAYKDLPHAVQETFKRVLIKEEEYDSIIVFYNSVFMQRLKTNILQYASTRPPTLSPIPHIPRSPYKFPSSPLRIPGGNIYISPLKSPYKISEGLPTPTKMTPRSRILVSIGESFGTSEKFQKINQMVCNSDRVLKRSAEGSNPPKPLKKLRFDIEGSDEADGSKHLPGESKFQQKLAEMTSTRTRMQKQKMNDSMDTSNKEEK
# [9] = biological target: Transcription factor E2F1 (Homo sapiens) (UniProt Q01094); test: Induction of E2F1 degradation in human A549 cells at 0.1 uM after 12 hrs by Western blotting analysis in presence of proteasome inhibitor bortezomib; format: cell-based
# Outline: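 A549 cells pretreated 2 h with bortezomib (100 nM) or MG-132 (10 μM), then given largazole 0.1 μM for a further 12 h. Lysates Western blotted for E2F1.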
# NCI-H460 [10] = test: Cell cycle arrest in human NCI-H460 cells assessed as accumulation at S phase at 0.06 uM after 24 hrs by propidium iodide staining-based flow cytometric analysis (reference value: 31.6%); format: functional
# NCI-H460 [11] = test: Cell cycle arrest in human NCI-H460 cells assessed as accumulation at S phase at 0.1 uM after 24 hrs by propidium iodide staining-based flow cytometric analysis (reference value: 31.6%); format: functional
# A549 [12] = test: Induction of apoptosis in human A549 cells assessed as decrease in pro-caspase-3 level at 0.1 uM after 48 hrs by Western blotting analysis; format: functional, cell-based
# Outline: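 A549 cells given largazole 0.1 μM for indicated times, lysed, and Western blotted for pro-/cleaved caspase-9, caspase-8, pro-/active caspase-3 and PARP.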
# [13] = biological target: Transcription factor E2F1 (Homo sapiens) (UniProt Q01094); test: Induction of E2F1 degradation in human 95-D cells at 0.1 uM after 12 to 24 hrs by Western blotting analysis; format: cell-based
# Outline: as §2
# A549 [14] = test: Cytotoxicity against human A549 cells after 48 hrs by CCK-8 assay; format: functional, cell-based; conditions: A549, 48 h
# Outline: (§3)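 Cells treated with a range of largazole concentrations for 48 h. Proliferation read by CCK-8 assay; IC50 derived from the concentration series.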
# A549 [15] = test: Induction of apoptosis in human A549 cells assessed as increase in cleaved caspase-9 level at 0.1 uM after 48 hrs by Western blotting analysis; format: functional, cell-based
# Outline: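 A549 cells exposed to 0.1 μM for a time course, then lysed and Western blotted. Read-outs are pro- and cleaved caspase-9, pro- and active caspase-3, and cleaved PARP.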
# [16] = biological target: Transcription factor E2F1 (Homo sapiens) (UniProt Q01094); test: Induction of E2F1 degradation in human L78 cells at 0.1 uM after 12 to 24 hrs by Western blotting analysis; format: cell-based
# Outline: as §2
# NCI-H1975 = test: Cytotoxicity against human NCI-H1975 cells after 48 hrs by CCK-8 assay; format: functional, cell-based; conditions: NCI-H1975, 48 h
# Outline: as §3
# [17] = Cytotoxicity against human 95-D cells after 48 hrs by CCK-8 assay; format: functional, cell-based
# Outline: as §3
# NCI-H460 [18] = test: Cell cycle arrest in human NCI-H460 cells assessed as accumulation at G1 phase at 0.06 uM after 24 hrs by propidium iodide staining-based flow cytometric analysis (reference value: 58.9%); format: functional
# [19] = Cytotoxicity against human SPCA1 cells after 48 hrs by CCK-8 assay; format: functional, cell-based; conditions: SPCA1, 48 h
# Outline: as §3
# [20] = biological target: T1, Retinoblastoma-associated protein (Homo sapiens); test: Dephosphorylation of Rb in human A549 cells assessed as increase in E2F1-HDAC1 interaction at 0.1 uM after 8 hrs by immunoprecipitation and Western blotting analysis; format: cell-based
# Outline: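 A549 cells treated with 0.1 μM largazole for 8 h and lysed. Lysates immunoprecipitated, then Western blotted with the indicated antibodies.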
# A549 [21] = test: Cell cycle arrest in human A549 cells assessed as accumulation at G1 phase at 0.1 uM after 24 hrs by propidium iodide staining-based flow cytometric analysis (reference value: 48.3%); format: functional
# Transcription factor E2F1 (Homo sapiens), sequence (Q01094 whole entry): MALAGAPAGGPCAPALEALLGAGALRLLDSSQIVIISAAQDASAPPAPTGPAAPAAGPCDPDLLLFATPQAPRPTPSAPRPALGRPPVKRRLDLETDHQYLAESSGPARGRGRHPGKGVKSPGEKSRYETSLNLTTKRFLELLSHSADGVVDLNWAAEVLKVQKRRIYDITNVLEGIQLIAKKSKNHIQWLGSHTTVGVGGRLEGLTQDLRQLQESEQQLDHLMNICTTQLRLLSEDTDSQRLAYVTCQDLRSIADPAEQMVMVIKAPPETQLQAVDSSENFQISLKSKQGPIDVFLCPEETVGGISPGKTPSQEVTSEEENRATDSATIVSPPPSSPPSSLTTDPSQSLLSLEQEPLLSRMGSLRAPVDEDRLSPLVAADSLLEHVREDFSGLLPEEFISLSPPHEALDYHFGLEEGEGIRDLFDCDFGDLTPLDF
# Histone deacetylase 1 (Homo sapiens), sequence (Q13547 whole entry): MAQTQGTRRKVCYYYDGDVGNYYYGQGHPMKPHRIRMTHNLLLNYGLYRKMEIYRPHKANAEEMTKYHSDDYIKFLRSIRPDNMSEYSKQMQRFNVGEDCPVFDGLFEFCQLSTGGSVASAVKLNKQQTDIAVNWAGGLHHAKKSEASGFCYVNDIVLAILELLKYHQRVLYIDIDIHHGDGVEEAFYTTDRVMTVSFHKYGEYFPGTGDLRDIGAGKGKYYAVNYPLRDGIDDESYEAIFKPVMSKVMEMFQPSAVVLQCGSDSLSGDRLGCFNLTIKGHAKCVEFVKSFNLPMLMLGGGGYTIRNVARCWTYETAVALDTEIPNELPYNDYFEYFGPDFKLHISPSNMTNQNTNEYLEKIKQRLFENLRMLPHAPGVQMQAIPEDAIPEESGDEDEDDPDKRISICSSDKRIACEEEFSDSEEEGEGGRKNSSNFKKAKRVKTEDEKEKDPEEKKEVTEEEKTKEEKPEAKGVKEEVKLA
smiles,measurement,setting,value
CCCCCCCC(=O)SCC/C=C/[C@@H]1CC(=O)NCc2nc(cs2)C2=N[C@@](C)(CS2)C(=O)N[C@@H](C(C)C)C(=O)O1 [LARGAZOLE],inhibition,[1],Active
same,inhibition,[2],Active
same,Activity,A549 [3],inactive
same,Activity,A549 [4],Active
same,Activity,NCI-H460 [5],5.3%
same,Activity,[6],inactive
same,inhibition,[7],Active
same,Activity,[8],Active
same,Activity,[9],inactive
same,Activity,NCI-H460 [10],10.4%
same,Activity,NCI-H460 [11],10.6%
same,Activity,A549 [12],Active
same,Activity,[13],Active
same,IC50,A549 [14],77 nM
same,Activity,A549 [15],Active
same,Activity,[16],Active
same,IC50,NCI-H1975,83 nM
same,IC50,[17],420 nM
same,Activity,NCI-H460 [18],78.8%
same,IC50,[19],140 nM
same,Activity,[20],Active
same,Activity,A549 [21],88.2%
